From ChEMBL document CHEMBL3407418, “Fragment-based drug discovery of 2-thiazolidinones as BRD4 inhibitors: 2. Structure-based optimization” (J Med Chem, 2015)
Activity calls are given as the source filed them. The rule behind the calls is not given here.

Experiments:
[1] = target: T1, ATPase family AAA domain-containing protein 2 (Homo sapiens) (UniProt Q6PL18); assay: Binding affinity to ATAD2 (unknown origin) assessed as increase in protein melting temperature at 50 umol by real-time PCR system based thermal shift assay
T1 sequence (whole entry): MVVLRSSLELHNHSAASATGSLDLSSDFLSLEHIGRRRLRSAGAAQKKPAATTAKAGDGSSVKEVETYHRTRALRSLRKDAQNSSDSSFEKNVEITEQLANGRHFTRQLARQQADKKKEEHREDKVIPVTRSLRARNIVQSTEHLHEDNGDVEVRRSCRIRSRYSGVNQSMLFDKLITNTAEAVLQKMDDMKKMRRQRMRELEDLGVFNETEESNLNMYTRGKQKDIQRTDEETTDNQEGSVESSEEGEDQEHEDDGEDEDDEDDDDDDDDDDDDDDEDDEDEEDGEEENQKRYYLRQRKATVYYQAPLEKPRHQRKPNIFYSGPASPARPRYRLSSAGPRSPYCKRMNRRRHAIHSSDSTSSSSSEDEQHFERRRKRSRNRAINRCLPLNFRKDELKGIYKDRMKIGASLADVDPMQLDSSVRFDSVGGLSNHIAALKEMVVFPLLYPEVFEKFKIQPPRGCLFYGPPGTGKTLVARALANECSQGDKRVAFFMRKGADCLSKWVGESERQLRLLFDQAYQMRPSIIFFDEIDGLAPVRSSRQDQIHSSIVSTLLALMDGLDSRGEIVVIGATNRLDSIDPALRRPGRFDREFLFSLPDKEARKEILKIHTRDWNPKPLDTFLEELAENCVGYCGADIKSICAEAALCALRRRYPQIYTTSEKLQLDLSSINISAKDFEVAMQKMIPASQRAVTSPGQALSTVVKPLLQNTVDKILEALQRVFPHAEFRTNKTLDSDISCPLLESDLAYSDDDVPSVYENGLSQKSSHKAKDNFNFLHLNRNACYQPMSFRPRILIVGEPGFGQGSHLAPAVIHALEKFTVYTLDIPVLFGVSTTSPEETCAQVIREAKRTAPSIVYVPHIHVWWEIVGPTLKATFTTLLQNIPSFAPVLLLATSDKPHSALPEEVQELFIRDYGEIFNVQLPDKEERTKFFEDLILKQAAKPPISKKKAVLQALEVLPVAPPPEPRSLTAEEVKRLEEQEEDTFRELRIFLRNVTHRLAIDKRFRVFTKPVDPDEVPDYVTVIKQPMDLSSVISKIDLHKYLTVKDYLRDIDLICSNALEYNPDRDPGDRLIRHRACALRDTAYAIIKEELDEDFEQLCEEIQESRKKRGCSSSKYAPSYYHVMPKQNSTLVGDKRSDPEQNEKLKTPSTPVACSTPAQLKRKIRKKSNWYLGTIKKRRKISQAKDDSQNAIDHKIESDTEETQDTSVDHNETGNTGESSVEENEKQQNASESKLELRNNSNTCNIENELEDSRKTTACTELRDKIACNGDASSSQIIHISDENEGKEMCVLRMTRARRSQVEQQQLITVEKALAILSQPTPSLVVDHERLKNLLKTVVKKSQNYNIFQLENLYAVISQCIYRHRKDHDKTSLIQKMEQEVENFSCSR
Procedure, shortened: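 Bromodomain proteins in 10 mmol HEPES pH 7.5, 500 mmol NaCl at 75 μg/mL final; compound at 50 µmol final; SYPRO Orange probe at 1:1000. Four replicates per protein mixture. Melt curve read on a real-time PCR instrument, heating 25 °C to 99 °C at 1 °C/min under continuous fluorescence reading; binding taken as the rise in protein melting temperature.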

CYP2D6 = CYP2D6 (Homo sapiens, UniProt P10635); assay: Inhibition of CYP2D6 in human liver microsomes at 10 uM using dextromethorphan substrate preincubated for 5 mins before NADPH addition and measured after 20 mins post NADPH addition; assay type: ADME; settings: liver microsomes, probe dextromethorphan
Chain of CYP2D6 (P10635 whole entry): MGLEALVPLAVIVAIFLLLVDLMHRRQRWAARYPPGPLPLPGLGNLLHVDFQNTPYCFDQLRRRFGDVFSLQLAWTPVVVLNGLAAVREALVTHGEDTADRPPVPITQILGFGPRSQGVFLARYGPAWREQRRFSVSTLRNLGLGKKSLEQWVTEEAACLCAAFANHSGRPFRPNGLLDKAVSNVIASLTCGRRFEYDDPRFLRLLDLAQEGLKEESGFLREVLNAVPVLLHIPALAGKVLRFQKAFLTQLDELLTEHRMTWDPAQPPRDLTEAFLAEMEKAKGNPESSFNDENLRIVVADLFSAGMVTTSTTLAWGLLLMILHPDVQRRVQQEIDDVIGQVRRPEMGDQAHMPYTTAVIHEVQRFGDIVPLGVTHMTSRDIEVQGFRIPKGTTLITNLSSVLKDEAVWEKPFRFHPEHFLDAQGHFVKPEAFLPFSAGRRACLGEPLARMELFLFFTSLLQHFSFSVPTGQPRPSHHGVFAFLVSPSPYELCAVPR
Procedure, shortened: (§1)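 Human liver microsomes 0.2 mg/mL, 1 mmol NADPH, 100 mmol phosphate pH 7.4, probe cocktail (10 μM midazolam, 100 μM testosterone, 10 μM dextromethorphan, 20 μM diclofenac, 100 μM phenacetin, 100 μM mephenytoin), test compound 10 μM or PBS; organic solvent <1%. 5 min preincubation at 37 °C, NADPH-generating system start, 20 min reaction; inhibition from metabolite formation relative to PBS.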

Cytochrome P450 2C9 [2] = target: T2, Cytochrome P450 2C9 (Homo sapiens, UniProt P11712); assay: (§2) Inhibition of CYP2C9 in human liver microsomes at 10 uM using diclofenac substrate preincubated for 5 mins before NADPH addition and measured after 20 mins post NADPH addition; assay type: ADME; settings: microsomes, 20 min, 10 µM; procedure, shortened: as §1
T2 sequence (P11712 whole entry): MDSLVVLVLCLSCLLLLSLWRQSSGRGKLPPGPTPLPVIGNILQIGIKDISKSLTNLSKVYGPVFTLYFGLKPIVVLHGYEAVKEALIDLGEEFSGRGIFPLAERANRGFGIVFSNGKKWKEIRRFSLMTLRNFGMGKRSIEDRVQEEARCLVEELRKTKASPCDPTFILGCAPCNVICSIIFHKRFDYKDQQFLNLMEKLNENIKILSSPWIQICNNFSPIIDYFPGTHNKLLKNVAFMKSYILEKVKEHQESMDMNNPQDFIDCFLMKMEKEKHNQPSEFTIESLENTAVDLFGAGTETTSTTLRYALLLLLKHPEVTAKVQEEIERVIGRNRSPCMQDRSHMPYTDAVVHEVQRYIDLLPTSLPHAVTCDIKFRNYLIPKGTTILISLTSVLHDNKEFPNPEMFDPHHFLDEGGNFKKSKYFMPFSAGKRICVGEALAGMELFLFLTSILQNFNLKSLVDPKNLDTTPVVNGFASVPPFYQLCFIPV

Cytochrome P450 2C9 [3] = target: T2, Cytochrome P450 2C9; assay: Time dependent inhibition of CYP2C9 in human liver microsomes at 10 uM using diclofenac substrate preincubated for 5 mins before NADPH addition and measured after 20 mins post NADPH addition; assay type: ADME
Cytochrome P450 2C19 = Cytochrome P450 2C19 (Homo sapiens, UniProt P33261); assay: Time dependent inhibition of CYP2C19 in human liver microsomes at 10 uM using mephenytoin substrate preincubated for 5 mins before NADPH addition and measured after 20 mins post NADPH addition; assay type: ADME
Chain of Cytochrome P450 2C19 (P33261 whole entry): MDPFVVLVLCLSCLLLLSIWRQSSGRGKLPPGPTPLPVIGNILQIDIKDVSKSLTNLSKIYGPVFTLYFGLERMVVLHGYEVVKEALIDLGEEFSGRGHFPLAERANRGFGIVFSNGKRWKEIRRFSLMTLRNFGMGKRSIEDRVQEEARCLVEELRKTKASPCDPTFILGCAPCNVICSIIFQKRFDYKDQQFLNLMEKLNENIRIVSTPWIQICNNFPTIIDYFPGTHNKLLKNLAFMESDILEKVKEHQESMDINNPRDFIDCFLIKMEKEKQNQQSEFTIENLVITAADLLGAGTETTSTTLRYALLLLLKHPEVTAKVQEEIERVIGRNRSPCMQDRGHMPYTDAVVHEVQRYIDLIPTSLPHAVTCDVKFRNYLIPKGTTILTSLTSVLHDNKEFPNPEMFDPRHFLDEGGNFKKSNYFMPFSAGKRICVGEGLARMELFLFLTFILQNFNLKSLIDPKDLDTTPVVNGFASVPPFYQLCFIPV

CYP2C9 = CYP2C9 (Homo sapiens, UniProt P11712); assay: as §2; assay type: ADME; settings: liver microsomes, probe diclofenac; procedure, shortened: as §1
Chain of CYP2C9 (P11712 whole entry): as the sequence (P11712 whole entry) above

Cytochrome P450 2D6 = Cytochrome P450 2D6 (Homo sapiens, UniProt P10635); assay: Time dependent inhibition of CYP2D6 in human liver microsomes at 10 uM using dextromethorphan substrate preincubated for 5 mins before NADPH addition and measured after 20 mins post NADPH addition; assay type: ADME
Chain of Cytochrome P450 2D6 (P10635 whole entry): as the sequence (P10635 whole entry) above

[4] = target: T3, Bromodomain-containing protein 4 (Homo sapiens, UniProt O60885); assay: Inhibition of BRD4 in human HT-29 cells assessed as reduction in c-Myc protein expression at 5 and 10 uM after 24 hrs by Western blotting method; assay type: cell-based
Procedure, shortened: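 HT-29 cells seeded overnight, then treated 24 h; lysed in 1×SDS buffer (50 mmol/L Tris-HCl pH 6.8, 100 mmol/L DTT, 2% SDS, 10% glycerol), boiled 10 min. c-Myc immunoblotted with GAPDH loading control, peroxidase secondary antibodies, ECL detection. Repeated three times.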

[5] = target: T3, Bromodomain-containing protein 4; assay: Inhibition of BRD4 in human HT-29 cells assessed as reduction in c-myc mRNA expression at 0.3125 uM to 5 uM uM after 24 hrs by RT-qPCR method; assay type: cell-based
Procedure, shortened: (§3)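 HT-29 cells seeded overnight and exposed to compounds for 24 h; total RNA isolated, reverse-transcribed, and analysed by RT-qPCR with c-myc primers. Relative c-myc mRNA normalised to β-actin and expressed versus untreated control.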

[6] = target: T3, Bromodomain-containing protein 4; assay: Inhibition of BRD4 in human HT-29 cells assessed as reduction in c-myc mRNA expression at 5 uM after 24 hrs by RT-qPCR method; assay type: cell-based; procedure, shortened: as §3
Cytochrome P450 3A4 = Cytochrome P450 3A4 (Homo sapiens, UniProt P08684); assay: Time dependent inhibition of CYP3A4 in human liver microsomes at 10 uM using midazolam substrate preincubated for 5 mins before NADPH addition and measured after 20 mins post NADPH addition; assay type: ADME
Chain of Cytochrome P450 3A4 (P08684 whole entry): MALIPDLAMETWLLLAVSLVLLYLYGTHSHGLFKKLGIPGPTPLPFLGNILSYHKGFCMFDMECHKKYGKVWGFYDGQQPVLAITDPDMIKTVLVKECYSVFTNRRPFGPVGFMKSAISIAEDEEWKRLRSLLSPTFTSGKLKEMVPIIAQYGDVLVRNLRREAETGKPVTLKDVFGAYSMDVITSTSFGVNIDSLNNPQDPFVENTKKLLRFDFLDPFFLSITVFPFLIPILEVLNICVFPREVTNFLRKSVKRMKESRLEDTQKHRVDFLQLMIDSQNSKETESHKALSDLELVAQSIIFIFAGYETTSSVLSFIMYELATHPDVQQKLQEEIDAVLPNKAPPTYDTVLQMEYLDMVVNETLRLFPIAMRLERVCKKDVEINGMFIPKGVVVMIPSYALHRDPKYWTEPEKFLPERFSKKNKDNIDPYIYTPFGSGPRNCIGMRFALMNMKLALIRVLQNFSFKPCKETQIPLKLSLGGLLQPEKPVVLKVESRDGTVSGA

SMILES | ΔTm [1] | inhibition at 20 min, 10 µM (CYP2D6) | inhibition (INH) (Cytochrome P450 2C9 [2]) | TDI (Cytochrome P450 2C9 [3]) | TDI (Cytochrome P450 2C19) | inhibition at 20 min, 10 µM (CYP2C9) | TDI (Cytochrome P450 2D6) | inhibition [4] | inhibition [5] | inhibition [6] | TDI (Cytochrome P450 3A4)
Cc1ccc(-c2csc(=O)[nH]2)cc1S(=O)(=O)NC1CCCC1 | 1.44 °C | 27% | Not Active | Active | Active |  |  |  |  |  | 
COc1ccc(-c2csc(=O)[nH]2)cc1S(=O)(=O)NC1CCCC1 | 1.36 °C |  |  |  | Active | 10% | Active |  |  |  | 
Cc1c(Br)cc(-c2csc(=O)[nH]2)cc1S(=O)(=O)NC1CCCC1 | 3.42 °C | 39% | Not Active | Active |  |  |  | Active | Active | > 60% | 
Cc1c(N)cc(-c2csc(=O)[nH]2)cc1S(=O)(=O)NC1CCCC1 | 2.7 °C | 3% | Not Active | Not Active | Not Active |  | Not Active | Active | Active | 90% | Not Active
Nc1ccc(-c2csc(=O)[nH]2)cc1S(=O)(=O)NC1CCCC1 | 3.28 °C | 18% |  |  |  | 74% |  |  |  |  | Active
O=C(Nc1cc(-c2csc(=O)[nH]2)cc(S(=O)(=O)NC2CCCC2)c1)C1CC1 | 3.55 °C | 17% |  | Not Active | Not Active | 14% | Not Active | Active | Active | > 60% | Not Active
